Results as given in ChEMBL document CHEMBL2385035 (J Med Chem, 2013).
pIC50: −log10 of the molar value. Active and inactive are the calls of the source. The rule behind the calls is not given here.

What was measured:
[1] = target: T1, Ileal sodium/bile acid cotransporter (Rattus norvegicus, UniProt Q62633); experiment: Inhibition of rat ASBT expressed in HEK293 cells assessed as inhibition of [3H]-taurocholate uptake after 90 mins by scintillation counting analysis; format: cell-based
T1 sequence (Q62633 whole entry): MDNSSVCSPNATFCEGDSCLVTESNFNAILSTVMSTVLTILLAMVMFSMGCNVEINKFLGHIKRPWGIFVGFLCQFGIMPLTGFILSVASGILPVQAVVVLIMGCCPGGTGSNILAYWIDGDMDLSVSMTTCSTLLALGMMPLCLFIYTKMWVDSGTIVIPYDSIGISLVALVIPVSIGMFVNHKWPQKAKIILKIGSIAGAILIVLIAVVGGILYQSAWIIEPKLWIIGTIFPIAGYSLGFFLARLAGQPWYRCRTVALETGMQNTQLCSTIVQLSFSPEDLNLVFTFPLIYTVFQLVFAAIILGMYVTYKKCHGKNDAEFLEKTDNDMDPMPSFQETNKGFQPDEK

Rattus norvegicus [2] = experiment: In vivo inhibition of ASBT in portal vein cannulated lean Sprague-Dawley rat assessed as decrease in portal vein bile acid level at 10 mg/kg, po measured after 1 to 2 hrs relative to vehicle-treated control; format: functional, organism-based; parameters: dose 10 mg/kg
Mus musculus [3] = experiment: In vivo inhibition of ASBT in C57BL/6J mouse assessed as increase in fecal bile acid excretion measured for 24 hrs; format: functional; conditions: Feces
[4] = target: T2, Ileal sodium/bile acid cotransporter (Mus musculus, UniProt P70172); experiment: Inhibition of mouse ASBT expressed in HEK293 cells assessed as inhibition of [3H]-taurocholate uptake after 90 mins by scintillation counting analysis; format: cell-based
T2 sequence (P70172 whole entry): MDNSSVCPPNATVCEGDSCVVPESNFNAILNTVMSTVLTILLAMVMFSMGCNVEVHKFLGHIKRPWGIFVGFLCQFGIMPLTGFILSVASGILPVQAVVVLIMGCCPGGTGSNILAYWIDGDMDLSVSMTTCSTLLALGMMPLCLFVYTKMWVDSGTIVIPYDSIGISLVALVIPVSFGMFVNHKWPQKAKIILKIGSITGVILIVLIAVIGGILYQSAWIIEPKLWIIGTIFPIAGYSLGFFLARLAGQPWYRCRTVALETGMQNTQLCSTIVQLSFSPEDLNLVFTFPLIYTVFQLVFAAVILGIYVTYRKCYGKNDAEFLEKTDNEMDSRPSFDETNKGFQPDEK

[5] = Apparent permeability in MDCK cells expressing MDR1 at 3 uM after 60 mins by LC-MS/MS analysis; format: ADME, cell-based, Canis lupus familiaris; conditions: dog
Rattus norvegicus [6] = experiment: Antidiabetic activity in Zucker diabetic fatty rat assessed as reduction in blood HbA1c level at 0.05 to 10 mg/kg, po bid for 2 weeks measured on day 14 relative to vehicle-treated control; format: functional; parameters: scale not given: the % may be the effect or the level left; conditions: dose mg/kg 0.05-10
Method in brief: (§1)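 Male ZDF rats, 8 weeks old, dosed orally twice daily for 14 days in two separate studies. Day-14 tail-vein blood sampled for HbA1c and for plasma glucose (nonfasted), insulin and total GLP-1. Compared with vehicle-treated animals, significance at p < 0.05.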

Rattus norvegicus [7] = experiment: Antidiabetic activity in portal vein cannulated lean Sprague-Dawley rat assessed as increase in portal vein PYY level at 10 mg/kg, po measured after 3 to 8 hrs; format: functional, organism-based; parameters: dose 10 mg/kg
[8] = Stability of the compound by glutathione trapping assay; format: physicochemical
Rattus norvegicus [9] = experiment: Antidiabetic activity in Zucker diabetic fatty rat assessed as increase in plasma insulin level at 0.05 to 10 mg/kg, po bid for 2 weeks measured on day 14 relative to vehicle-treated control; format: functional, organism-based; method in brief: as §1
[10] = Cmax in Sprague-Dawley rat systemic blood at 10 mg/kg, po; format: ADME, organism-based; parameters: dose 10 mg/kg, route oral
Method in brief: (§2)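 Fed male SD rats given a single oral gavage dose of 10 mg/kg. Maximum parent drug concentration measured in portal vein blood and in systemic blood.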

[11] = Cmax in Sprague-Dawley rat portal vein blood at 10 mg/kg, po; format: ADME, organism-based; parameters: dose 10 mg/kg, route oral; method in brief: as §2
Rattus norvegicus [12] = experiment: Antidiabetic activity in Zucker diabetic fatty rat assessed as increase in fecal bile acid excretion at 0.05 to 10 mg/kg, po bid for 2 weeks measured for 24 hrs post last dose relative to vehicle-treated control; format: functional, Feces; conditions: dose mg/kg 0.05-10
Rattus norvegicus [13] = experiment: Antidiabetic activity in portal vein cannulated lean Sprague-Dawley rat assessed as effect on portal vein GIP level at 10 mg/kg, po measured after 3 to 8 hrs relative to vehicle-treated control; format: functional, organism-based; parameters: dose 10 mg/kg
Rattus norvegicus [14] = experiment: Antidiabetic activity in portal vein cannulated lean Sprague-Dawley rat assessed as increase in portal vein total GLP-1 level at 10 mg/kg, po measured after 3 to 8 hrs; format: functional, organism-based; parameters: dose 10 mg/kg
Mus musculus [15] = experiment: In vivo inhibition of ASBT in C57BL/6J mouse assessed as increase in fecal bile acid excretion measured for 24 hrs relative to 264W94; format: functional, Feces; parameters: concentration or dose not given beside the values
Rattus norvegicus [16] = experiment: Antidiabetic activity in Zucker diabetic fatty rat assessed as reduction in non-fasted plasma glucose level at 0.05 to 10 mg/kg, po bid for 2 weeks measured on day 14 relative to vehicle-treated control; format: functional; parameters: scale not given: the % may be the effect or the level left; conditions: dose mg/kg 0.05-10; method in brief: as §1
Rattus norvegicus [17] = experiment: Antidiabetic activity in Zucker diabetic fatty rat assessed as increase in total GLP-1 level at 0.05 to 10 mg/kg, po bid for 2 weeks measured on day 14 relative to vehicle-treated control; format: functional, organism-based; method in brief: as §1
[18] = Aqueous solubility of the compound; format: physicochemical; conditions: buffer
[19] = Half life in Sprague-Dawley rat intestine at 10 mg/kg, po; format: ADME, organism-based; parameters: dose 10 mg/kg, route oral
[20] = Drug recovery in Sprague-Dawley rat feces at 10 mg/kg, po; format: ADME, organism-based; parameters: dose 10 mg/kg, route oral; conditions: read-out: Drug recovery
Rattus norvegicus [21] = experiment: Antidiabetic activity in Zucker diabetic fatty rat assessed as reduction in non-fasted plasma glucose level at 0.001 to 10 mg/kg, po bid for 2 weeks measured on day 14 relative to vehicle-treated control; format: functional; parameters: scale not given: the % may be the effect or the level left; conditions: dose mg/kg 0.001-10; method in brief: as §1
Rattus norvegicus [22] = experiment: Antidiabetic activity in Zucker diabetic fatty rat assessed as reduction in blood HbA1c level at 0.001 to 10 mg/kg, po bid for 2 weeks measured on day 14 relative to vehicle-treated control; format: functional; parameters: scale not given: the % may be the effect or the level left; conditions: dose mg/kg 0.001-10; method in brief: as §1
Rattus norvegicus [23] = experiment: Antidiabetic activity in Zucker diabetic fatty rat assessed as increase in total GLP-1 level at 0.001 to 10 mg/kg, po bid for 2 weeks measured on day 14 relative to vehicle-treated control; format: functional, organism-based; method in brief: as §1
Cynomolgus monkey = experiment: Cmax in cynomolgous monkey systemic blood at 3 mg/kg, po; format: ADME, organism-based, Macaca fascicularis; parameters: dose 3 mg/kg, route oral; conditions: in vivo, BLD = below limit of detection
Method in brief: (§3)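 Solution dosed orally to fed SD rats (10 mg/kg), male beagle dogs (10 mg/kg) or cynomolgous monkeys (3 mg/kg). Parent compound measured in systemic circulation; rat lower limit of quantitation 1 ng/mL.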

Rattus norvegicus [24] = experiment: Antidiabetic activity in Zucker diabetic fatty rat assessed as increase in plasma insulin level at 0.001 to 10 mg/kg, po bid for 2 weeks measured on day 14 relative to vehicle-treated control; format: functional, organism-based; method in brief: as §1
[25] = target: T3, Ileal sodium/bile acid cotransporter (Homo sapiens, UniProt Q12908); experiment: Inhibition of human ASBT expressed in HEK293 cells assessed as inhibition of [3H]-taurocholate uptake after 90 mins by scintillation counting analysis; format: cell-based
T3 sequence (Q12908 whole entry): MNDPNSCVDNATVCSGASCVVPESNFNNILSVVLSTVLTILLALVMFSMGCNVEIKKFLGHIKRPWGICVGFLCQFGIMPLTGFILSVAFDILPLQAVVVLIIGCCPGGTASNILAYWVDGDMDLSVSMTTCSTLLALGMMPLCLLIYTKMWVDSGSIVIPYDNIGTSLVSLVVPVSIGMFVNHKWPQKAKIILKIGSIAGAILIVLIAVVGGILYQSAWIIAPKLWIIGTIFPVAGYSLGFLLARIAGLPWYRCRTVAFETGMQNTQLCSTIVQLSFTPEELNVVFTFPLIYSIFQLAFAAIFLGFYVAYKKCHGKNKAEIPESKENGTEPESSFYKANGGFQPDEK

[26] = Aqueous solubility of the compound at pH 7.4; format: physicochemical; conditions: buffer
[27] = Cmax in beagle dog systemic blood at 10 mg/kg, po; format: ADME, organism-based, Canis lupus familiaris; parameters: dose 10 mg/kg, route oral; method in brief: as §3
[28] = Thermal stability of the compound; format: physicochemical
Intestine = experiment: Metabolic stability in Sprague-Dawley rat intestine assessed as formation of (7R,9R)-7-Butyl-7-ethyl-2-methoxy-5,5-dioxo-9-phenyl-6,7,8,9-tetrahydro-5H-5lambda(6)-thia-8-aza-benzocyclohepten-3-ol at 10 mg/kg, po after 2 to 24 hrs; format: ADME, organism-based; parameters: dose 10 mg/kg, route oral; conditions: in vivo

Row | pIC50 [1] | pIC50 [4] | Papp at 1 h, 3 µM [5] [×10⁻⁶ cm/s] | Cmax [10] [ng/mL] | Cmax [11] [ng/mL] | solubility [18] [µg/mL] | half-life [19] [h] | dose excreted [20] [%] | pIC50 [25] | Structure (SMILES) | ED50 (Mus musculus [3]) [mg/kg] | fold change (FC) (Rattus norvegicus [12]) | Efficacy (Mus musculus [15]) [%] | further results
1 | 9.05 | 9.30 | 0.7 | 3 | 14 | ≥ 200 | > 12 | 87 |  | CCCC[C@]1(CC)CS(=O)(=O)c2cc(CP(=O)(O)O)c(OC)cc2[C@@H](c2ccccc2)N1 | 0.12 | 7 | 92 | inhibition (Rattus norvegicus [2]): Active; Activity (Rattus norvegicus [6]): 1.3%; Activity (Rattus norvegicus [7]): Active; Stability [8]: Unstable; Activity (Rattus norvegicus [9]): Active; Activity (Rattus norvegicus [13]): inactive; Activity (Rattus norvegicus [14]): Active; Activity (Rattus norvegicus [16]): >50%; Activity (Rattus norvegicus [17]): Active
2 | 8.72 | 8.68 | 0.7 |  | 4 | ≥ 200 | > 12 | 98 | 7.38 | CCCC[C@]1(CC)CS(=O)(=O)c2cc(CNC(CC(=O)O)CC(=O)O)c(OC)cc2[C@@H](c2ccccc2)N1 [LINERIXIBAT] | 0.022 | 7 | 94 | Activity (Rattus norvegicus [21]): >50%; Activity (Rattus norvegicus [22]): 1.3%; Activity (Rattus norvegicus [23]): Active; Cmax (Cynomolgus monkey): BLD; Activity (Rattus norvegicus [24]): Active; solubility [26]: > 7000 µg/mL; Cmax [27]: 6 ng/mL; Stability [28]: Stable
3 | 7.66 | 8.52 | 10.7 | 19 | 100 |  |  | 3 | 6.74 | CCCC[C@]1(CC)CS(=O)(=O)c2cc(OC)c(OC)cc2[C@@H](c2ccccc2)N1 | 0.13 |  | 100 | Stability (Intestine): Unstable
